Published values of several laboratories.
Each line is one published result; the experiments were not run side by side. ≈ marks a conversion by molar mass, not a printed value.
Organism: Cryptococcus neoformans

O=C(CCCCCCCC[P+](c1ccccc1)(c1ccccc1)c1ccccc1)Nc1ccc(O)c(O)c1.[Br-]  MIC (microbial growth; broth dilution; ATCC208821; 24 h): > 32 µg/mL
OCCN1CCN(CCCN2c3ccccc3Sc3ccc(Cl)cc32)CC1  MIC (microbial growth; broth dilution): 16 µg/mL
C#CCCCCCCCCCCCC(O)CC(O)CO (centres unmarked)  IC50 (microbial growth; broth dilution; ATCC90113): 8 µg/mL (≈ 28.1 µM)
C[C@@H]1[C@H](O)[C@@H](C)/C=C/C=C/C=C/C=C/C=C/C=C/C=C/[C@H](O[C@@H]2O[C@H](C)[C@@H](O)[C@H](N)[C@@H]2O)C[C@@H]2O[C@](O)(C[C@@H](O)C[C@@H](O)[C@H](O)CC[C@@H](O)C[C@@H](O)CC(=O)O[C@H]1C)C[C@H](O)[C@H]2C(=O)O  IC50 (microbial growth; ATCC90113): 1.14 µg/mL (≈ 1.23 µM)
O=C(CCCCCCCCCC[P+](c1ccccc1)(c1ccccc1)c1ccccc1)Nc1ccc(O)c(O)c1.[Br-]  MIC (microbial growth; broth dilution; ATCC208821; 24 h): > 32 µg/mL
C[C@@H]1[C@H](O)[C@@H](C)/C=C/C=C/C=C/C=C/C=C/C=C/C=C/[C@H](O[C@@H]2O[C@H](C)[C@@H](O)[C@H](N)[C@@H]2O)C[C@@H]2O[C@](O)(C[C@@H](O)C[C@@H](O)[C@H](O)CC[C@@H](O)C[C@@H](O)CC(=O)O[C@H]1C)C[C@H](O)[C@H]2C(=O)O  MFC (microbial killing; ATCC90113): 0.68 µM (≈ 0.628 µg/mL)
O=C(CCc1cc(O)c(O)c(O)c1)NCCCCCCCC[P+](c1ccccc1)(c1ccccc1)c1ccccc1.[Br-]  MIC (microbial growth; broth dilution; ATCC208821; 24 h): > 32 µg/mL
CCCCCCCCCCCCCC(O)CC(O)CO (centres unmarked)  IC50 (microbial growth; broth dilution; ATCC90113): 32.9 µg/mL (≈ 114 µM)
Cc1occc(=O)c1O  MIC (microbial growth; broth dilution; 48 h): > 100 µM
C=CCCCCCCCCCCCC(O)CC(O)CO (centres unmarked)  IC50 (microbial growth; broth dilution; ATCC90113): > 200 µg/mL
Cl.Oc1cccc2c1[nH]c1c(C3=CC4(O)CC/C=C\CCCCN5CCC3C3(CC6/C=C\CCCCN6C43)C5)nccc12 (single isomer, unassigned; (+))  IC50 (microbial growth; ATCC90113): 2.69 µg/mL
